Test results taken from PMC3204214 (Proteins, 2011).
Entries after “also recorded” stand apart in the source; their conditions may differ.

Experiments:
[1] = ref [12]; cited from earlier work
[2] = holo-Crcen; ref [11]; cited from earlier work
[3] = biological target: melittin (Apis mellifera) (UniProt P01501); conditions: cited from earlier work
[4] = biological target: Chlamydomonas reinhardtii centrin (Chlamydomonas reinhardtii) (UniProt P05434); assay: ITC
human centrin 2 (Hscen2) = conditions: 30 °C, pH 6.5; compared to Crcen-MLT and CaM-MLT; ref [16]; cited from earlier work
CaM (calmodulin) = conditions: cited from earlier work
calmodulin (CaM) = conditions: literature statement; cited from earlier work
[5] = FT-IR / 2D IR correlation spectroscopy, thermal dependence; assay type: physicochemical; conditions: ^13C-Crcen-MLT complex
[6] = biological target: T1, Crcen (Chlamydomonas reinhardtii centrin) (Chlamydomonas reinhardtii, UniProt P05434); assay: X-ray crystal structure of Crcen-MLT complex; assay type: binding; conditions: PDB 3QRX, 2.30 Å, 4 Ca^2+ ions, Crcen-MLT 1:1.5 molar ratio
tumor = conditions: ref [23],[24]; cited from earlier work
human centrin 3 = conditions: compared to Hscen2-MLT (Kd 62.5 nM); ref [16],[25]; cited from earlier work
[7] = biological target: T1, Crcen (Chlamydomonas reinhardtii centrin); assay: Isothermal titration calorimetry of Crcen-MLT interaction; assay type: binding; conditions: ITC, pH 7.4, 25 °C
In short: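 Unlabeled recombinant centrin was expressed in E. coli, purified, and quantified by ε280 = 1,490 M⁻¹ cm⁻¹. The acetylated, amidated test peptide was dialysed against 0.1 N HCl to remove TFA, then against buffer. 120 μM peptide was injected sequentially into 10 μM centrin in 50 mM Hepes, 150 mM NaCl, 4 mM CaCl₂, 4 mM MgCl₂, pH 7.4, 25 °C. Data were fitted to a one-site binding model.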

Melittin (Ac-…-NH2) (peptide), sequence (P01501 44-69): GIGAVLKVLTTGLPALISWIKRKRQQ
T1 sequence (P05434 2-169): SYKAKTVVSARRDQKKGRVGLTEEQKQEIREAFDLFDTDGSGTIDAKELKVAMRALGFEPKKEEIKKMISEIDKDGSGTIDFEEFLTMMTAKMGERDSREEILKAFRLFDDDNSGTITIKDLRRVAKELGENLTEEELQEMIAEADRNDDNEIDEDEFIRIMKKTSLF
Chlamydomonas reinhardtii centrin (Chlamydomonas reinhardtii), sequence (P05434 whole entry): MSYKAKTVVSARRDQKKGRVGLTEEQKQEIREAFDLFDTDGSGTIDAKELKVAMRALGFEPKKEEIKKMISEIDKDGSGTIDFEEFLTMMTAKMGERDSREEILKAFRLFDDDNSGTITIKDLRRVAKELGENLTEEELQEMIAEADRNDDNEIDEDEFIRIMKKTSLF
melittin (Apis mellifera), sequence (P01501 44-70): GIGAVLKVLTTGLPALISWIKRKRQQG
human centrin 2, sequence (P41208 2-172): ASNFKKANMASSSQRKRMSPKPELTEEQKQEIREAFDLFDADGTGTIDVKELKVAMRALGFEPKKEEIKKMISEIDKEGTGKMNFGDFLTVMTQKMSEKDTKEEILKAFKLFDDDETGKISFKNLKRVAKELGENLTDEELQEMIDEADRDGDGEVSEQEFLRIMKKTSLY

For “Crcen: Chlamydomonas reinhardtii centrin (Swiss Protein Database accession number P05434), EF-hand calcium binding protein”, the “shift of amide I’ peak maximum with temperature, unlabeled Crcen” value [1] is listed as 2.5 cm⁻¹ and the “Tm (transition temperature)” value [2] is listed as 112.1 °C.

For human centrin 2 (from UniProt P41208), the Kd [3] is listed as 0.0625 µM.

Melittin (Ac-…-NH2) (peptide) showed a Kd [4] of 0.00741 µM, a dH [4] of -11.4 kJ/mol and a stoichiometry N [4] of 1.38.

For `CC[C@H](C)[C@H](NC(=O)CNC(C)=O)C(=O)NCC(=O)N[C@@H](C)C(=O)N[C@H](C(=O)N[C@@H](CC(C)C)C(=O)N[C@@H](CCCCN)C(=O)N[C@H](C(=O)N[C@@H](CC(C)C)C(=O)N[C@H](C(=O)N[C@H](C(=O)NCC(=O)N[C@@H](CC(C)C)C(=O)N1CCC[C@H]1C(=O)N[C@@H](C)C(=O)N[C@@H](CC(C)C)C(=O)N[C@H](C(=O)N[C@@H](CO)C(=O)N[C@@H](Cc1c[nH]c2ccccc12)C(=O)N[C@H](C(=O)N[C@@H](CCCCN)C(=O)N[C@@H](CCCNC(=N)N)C(=O)N[C@@H](CCCCN)C(=O)N[C@@H](CCCNC(=N)N)C(=O)N[C@@H](CCC(N)=O)C(=O)N[C@@H](CCC(N)=O)C(N)=O)[C@@H](C)CC)[C@@H](C)CC)[C@@H](C)O)[C@@H](C)O)C(C)C)C(C)C` [MLT], the “enthalpy change, Hscen2-MLT” value (human centrin 2 (Hscen2)) is given as “much more favorable for binding”, the “thermodynamic driving force of complex formation, CaM” value (CaM (calmodulin); BtCaM, 25 °C, pH 7.0, ref [14]) is given as “driven by entropy” and the “dissociation constant (Kd), holo-CaM” value (CaM (calmodulin); holo-CaM-MLT, 1:1 molar ratio, ref [14],[15],[17]) is given as “low nanomolar range”. The Kd (CaM (calmodulin); read-out: Kd, apo-CaM, ref [17],[18]) was ~10 µM, the “inhibition of calmodulin (CaM) activity” value (calmodulin (CaM)) was “potent inhibitor” and the “conformational change of MLT in the complex” value [5] was “increased helicity”. The “binding site in crystal structure” value [6] was “interacts with the C-terminal domain of Crcen; also recorded: limits its interaction to the C-terminal domain of centrin”, the cytotoxicity (tumor) was “cytotoxicity” and the “effect on tumor growth” value (tumor) was “inhibitory effect on tumor growth”. The “affinity, human centrin 3-MLT, fold higher than Hscen2-MLT” value (human centrin 3) was 2–3 fold, the “thermodynamic driving force of complex formation” value [7] was “driven by entropy; also recorded: driven entropically” and the ΔG [7] was -46.4 kJ/mol. The ΔS [7] was 28.0 cal/mol∙K, the “n (binding stoichiometry)” value ([7]; one-site binding model) was 1.38 ± 0.01 and the ΔHb ([7]; exothermic) was -11.4 ± 0.29 kJ/mol.
